Data reported in ChEMBL document CHEMBL4196164, “Tariquidar-Related Chalcones and Ketones as ABCG2 Modulators” (ACS Med Chem Lett, 2018).
pIC50: −log10 of the molar value.

Experiments:
[1] = target: T1, Broad substrate specificity ATP-binding cassette transporter ABCG2 (Homo sapiens, UniProt Q9UNQ0); assay: Inhibition of ABCG2 in human MCF7/Topo cells after 2 hrs by Hoechst 33342 staining based fluorescence assay; type: cell-based
T1 sequence (Q9UNQ0 whole entry): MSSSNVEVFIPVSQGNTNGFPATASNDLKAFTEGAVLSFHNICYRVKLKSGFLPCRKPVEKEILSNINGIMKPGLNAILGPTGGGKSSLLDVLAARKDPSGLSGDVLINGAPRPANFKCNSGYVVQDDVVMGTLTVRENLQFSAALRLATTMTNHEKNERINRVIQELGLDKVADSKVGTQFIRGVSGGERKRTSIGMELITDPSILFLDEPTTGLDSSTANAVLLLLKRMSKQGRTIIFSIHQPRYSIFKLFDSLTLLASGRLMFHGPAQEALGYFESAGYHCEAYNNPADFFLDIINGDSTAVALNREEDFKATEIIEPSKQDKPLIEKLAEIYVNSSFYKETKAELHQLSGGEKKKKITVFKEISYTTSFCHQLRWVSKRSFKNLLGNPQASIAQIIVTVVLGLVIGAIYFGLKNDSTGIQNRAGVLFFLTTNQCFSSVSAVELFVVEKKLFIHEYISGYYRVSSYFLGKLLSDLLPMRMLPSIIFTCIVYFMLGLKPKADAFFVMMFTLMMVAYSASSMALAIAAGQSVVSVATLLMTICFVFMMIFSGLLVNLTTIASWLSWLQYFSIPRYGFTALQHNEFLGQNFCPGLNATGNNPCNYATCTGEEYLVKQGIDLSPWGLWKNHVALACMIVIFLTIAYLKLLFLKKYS
Method in brief: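 ABCG2-overexpressing MCF-7/Topo cells, Hoechst 33342 accumulation in microplate format; inhibition expressed relative to 10 μM FTC (100%). Relative IC50 taken as the midpoint between lower and upper plateaus of each compound's own concentration–response curve, from four-parameter fit; mean ± SEM of three independent experiments in triplicate.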

[2] = target: T2, ABCG2 (Homo sapiens, UniProt Q9UNQ0); assay: Inhibition of ABCG2 in human MCF7/Topo cells at 100 uM after 2 hrs by Hoechst 33342 staining based fluorescence assay relative to 10 uM FTC; type: cell-based; details: probe Hoechst 33342, read-out: Imax
T2 sequence (Q9UNQ0 whole entry): T1 sequence (Q9UNQ0 whole entry)
Method in brief: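 Hoechst 33342 microplate assay in ABCG2-overexpressing MCF-7/Topo cells; maximal inhibitory effect taken as inhibition at the highest concentration (100 μM) of compound, expressed relative to the inhibition from 10 μM FTC set as 100%.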

[3] = target: ABCB1 (Homo sapiens, UniProt P08183); assay: Inhibition of ABCB1 in human KBV1 cells at 10 uM measured after 10 mins by calcein-AM dye based fluorescence assay relative to 10 uM tariquidar; type: cell-based; details: probe calcein-AM
[4] = target: ABCC1 (Homo sapiens, UniProt P33527); assay: Inhibition of human ABCC1 expressed in MDCK2 cells at 10 uM after 60 mins by calcein-AM dye based fluorescence assay relative to 30 uM reversan; type: cell-based; details: MDCK2 cells that express human ABCC1, probe calcein-AM
[5] = Stability of the compound in DMEM measured over 24 hrs by HPLC analysis; type: physicochemical
Method in brief: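 Compounds incubated in assay medium (DMEM with 10% fetal calf serum) at 37 °C; aliquots analysed by HPLC over 24 h for cleavage or degradation products.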

[6] = Cytotoxicity against human MCF7/Topo cells at 0.1 to 10 uM measured up to 120 hrs by crystal violet staining based assay; type: cell-based
Method in brief: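 Kinetic chemosensitivity assay on proliferating ABCG2-overexpressing MCF-7/Topo cells under long-term exposure at 100 nM, 1, 3 and 10 μM; 100 nM vinblastine as positive control, DMSO vehicle as negative control; growth curves followed over time.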

[7] = target: T1, Broad substrate specificity ATP-binding cassette transporter ABCG2; assay: Inhibition of ABCG2 (unknown origin) expressed in MDCK2 cells incubated for 30 mins measured at 60 secs interval for 120 mins by Hoechst 33342 staining based fluorescence assay; type: cell-based
[8] = target: T1, Broad substrate specificity ATP-binding cassette transporter ABCG2; assay: Inhibition of ABCG2 (unknown origin) expressed in HEK293 cells assessed as reduction in mitoxantrone efflux measured after 30 mins by fluorescence assay; type: cell-based

ABCB1, sequence (P08183 whole entry): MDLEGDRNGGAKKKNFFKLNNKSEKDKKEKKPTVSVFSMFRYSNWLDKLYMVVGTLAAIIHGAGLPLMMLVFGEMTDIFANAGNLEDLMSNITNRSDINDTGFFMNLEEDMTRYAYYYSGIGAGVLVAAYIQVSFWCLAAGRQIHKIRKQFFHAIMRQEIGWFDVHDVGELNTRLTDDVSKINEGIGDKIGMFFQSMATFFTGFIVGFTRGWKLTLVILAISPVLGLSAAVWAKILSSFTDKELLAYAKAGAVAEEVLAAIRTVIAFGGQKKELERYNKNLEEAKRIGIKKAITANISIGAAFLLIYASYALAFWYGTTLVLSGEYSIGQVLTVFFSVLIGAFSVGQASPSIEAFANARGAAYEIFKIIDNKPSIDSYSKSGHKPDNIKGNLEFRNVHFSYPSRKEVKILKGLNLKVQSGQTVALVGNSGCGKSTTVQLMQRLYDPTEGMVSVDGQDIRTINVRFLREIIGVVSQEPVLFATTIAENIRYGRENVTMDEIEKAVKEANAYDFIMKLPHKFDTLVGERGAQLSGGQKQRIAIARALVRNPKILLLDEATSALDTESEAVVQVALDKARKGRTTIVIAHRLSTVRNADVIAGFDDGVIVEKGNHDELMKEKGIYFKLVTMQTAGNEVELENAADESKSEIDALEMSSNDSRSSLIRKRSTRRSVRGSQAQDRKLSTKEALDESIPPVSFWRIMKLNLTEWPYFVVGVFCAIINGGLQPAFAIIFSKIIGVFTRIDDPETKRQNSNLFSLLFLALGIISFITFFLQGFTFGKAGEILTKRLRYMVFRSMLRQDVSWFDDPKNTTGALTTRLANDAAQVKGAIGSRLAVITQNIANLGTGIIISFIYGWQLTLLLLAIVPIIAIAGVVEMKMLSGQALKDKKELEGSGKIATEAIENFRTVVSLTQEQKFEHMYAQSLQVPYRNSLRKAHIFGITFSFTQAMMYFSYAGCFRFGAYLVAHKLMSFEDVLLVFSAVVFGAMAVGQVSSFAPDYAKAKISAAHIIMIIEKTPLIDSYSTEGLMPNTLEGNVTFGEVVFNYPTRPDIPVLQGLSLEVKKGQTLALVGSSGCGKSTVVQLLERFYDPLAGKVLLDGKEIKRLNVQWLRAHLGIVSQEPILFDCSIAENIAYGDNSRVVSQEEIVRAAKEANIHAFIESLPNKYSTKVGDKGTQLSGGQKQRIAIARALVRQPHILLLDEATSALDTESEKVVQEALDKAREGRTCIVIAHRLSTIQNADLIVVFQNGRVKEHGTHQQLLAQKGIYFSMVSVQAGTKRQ
ABCC1, sequence (P33527 whole entry): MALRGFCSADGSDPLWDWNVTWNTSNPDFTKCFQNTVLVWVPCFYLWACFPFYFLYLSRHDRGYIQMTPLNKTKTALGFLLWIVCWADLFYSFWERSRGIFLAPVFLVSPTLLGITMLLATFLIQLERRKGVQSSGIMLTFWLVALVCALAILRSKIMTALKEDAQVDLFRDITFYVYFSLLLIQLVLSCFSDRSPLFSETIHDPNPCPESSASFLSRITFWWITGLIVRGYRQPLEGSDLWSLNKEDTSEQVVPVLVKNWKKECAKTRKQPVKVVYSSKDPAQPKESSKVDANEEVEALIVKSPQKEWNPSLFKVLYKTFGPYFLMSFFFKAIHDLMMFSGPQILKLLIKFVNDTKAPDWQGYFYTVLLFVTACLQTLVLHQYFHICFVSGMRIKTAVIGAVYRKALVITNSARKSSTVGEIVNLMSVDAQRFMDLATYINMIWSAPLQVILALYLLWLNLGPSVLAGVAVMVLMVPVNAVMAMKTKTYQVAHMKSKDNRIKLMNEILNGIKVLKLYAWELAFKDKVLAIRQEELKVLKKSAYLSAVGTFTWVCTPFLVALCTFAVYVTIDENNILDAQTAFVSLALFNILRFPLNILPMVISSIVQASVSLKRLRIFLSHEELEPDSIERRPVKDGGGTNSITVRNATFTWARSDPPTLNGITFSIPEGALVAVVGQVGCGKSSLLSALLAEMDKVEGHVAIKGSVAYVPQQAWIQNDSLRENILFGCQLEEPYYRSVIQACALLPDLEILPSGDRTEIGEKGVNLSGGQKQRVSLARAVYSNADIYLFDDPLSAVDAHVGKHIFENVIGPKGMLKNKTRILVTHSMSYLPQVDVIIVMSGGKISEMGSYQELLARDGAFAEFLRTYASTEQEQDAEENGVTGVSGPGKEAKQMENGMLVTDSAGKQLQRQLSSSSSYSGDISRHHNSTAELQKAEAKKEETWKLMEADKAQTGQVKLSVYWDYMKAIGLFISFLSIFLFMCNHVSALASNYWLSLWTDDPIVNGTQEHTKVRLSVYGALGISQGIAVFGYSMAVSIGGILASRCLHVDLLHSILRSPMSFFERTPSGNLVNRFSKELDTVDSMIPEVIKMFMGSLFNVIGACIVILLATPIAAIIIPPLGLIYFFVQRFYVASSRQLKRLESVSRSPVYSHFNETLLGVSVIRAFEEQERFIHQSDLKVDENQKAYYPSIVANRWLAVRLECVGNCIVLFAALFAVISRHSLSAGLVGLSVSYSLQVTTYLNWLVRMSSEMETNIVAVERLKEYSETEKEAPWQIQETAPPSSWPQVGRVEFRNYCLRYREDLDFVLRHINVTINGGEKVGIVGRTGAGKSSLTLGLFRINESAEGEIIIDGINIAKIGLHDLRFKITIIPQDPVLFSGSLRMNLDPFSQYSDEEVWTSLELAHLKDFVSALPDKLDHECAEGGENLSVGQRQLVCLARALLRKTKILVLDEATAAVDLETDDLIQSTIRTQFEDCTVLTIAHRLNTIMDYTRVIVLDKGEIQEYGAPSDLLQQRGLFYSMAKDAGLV

Row | Compound | pIC50 [1] | Emax at 2 h, 100 µM [2] [%] | inhibition at 10 min, 10 µM [3] [%] | inhibition at 1 h, 10 µM [4] [%] | Stability [5] | Activity [6] | pIC50 [7] | pIC50 [8]
1 | COCCOCCOCCOc1cc2c(cc1OC)CCN(CCOc1ccc(/C=C/C(=O)c3cccc(NC(=O)c4ccc5ccccc5n4)c3)cc1)C2 | 5.55 | 81 | < 25 | < 25 | Stable |  |  | 
2 | COCCOCCOCCOc1cc2c(cc1OC)CCN(CCOc1ccc(/C=C/C(=O)c3ccc(C)c(NC(=O)c4ccc5ccccc5n4)c3)cc1)C2 | 5.57 | 111 | < 25 | < 25 | Stable |  |  | 
3 | COCCOc1cc2c(cc1OC)CCN(CC(=O)c1ccc(C)c(NC(=O)c3ccc4ccccc4n3)c1)C2 | 4.63 | 79 | < 25 | < 25 | Stable |  |  | 
4 | COc1cc2c(cc1OC)CN(CCOc1ccc(/C=C/C(=O)c3cccc(NC(=O)c4ccc5ccccc5n4)c3)cc1)CC2 | 5.39 | 79 | < 25 | < 25 | Stable |  |  | 
5 | COCCOc1cc2c(cc1OC)CCN(CCOc1ccc(/C=C/C(=O)c3cccc(NC(=O)c4ccc5ccccc5n4)c3)cc1)C2 | 5.67 | 72 | < 25 | < 25 | Stable |  |  | 
6 | COCCOCCOCCOc1cc2c(cc1OC)CCN(CC(=O)c1cccc(NC(=O)c3ccc4ccccc4n3)c1)C2 | 5.95 | 47 | < 25 | < 25 | Stable |  |  | 
7 | COCCOCCOCCOc1cc2c(cc1OC)CCN(CC(=O)c1ccc(C)c(NC(=O)c3ccc4ccccc4n3)c1)C2 | 5.18 | 86 | < 25 | < 25 | Stable | Non-Toxic |  | 
8 | COCCOc1cc2c(cc1OC)CCN(CCOc1ccc(/C=C/C(=O)c3ccc(C)c(NC(=O)c4ccc5ccccc5n4)c3)cc1)C2 | 5.81 | 97 | < 25 | < 25 | Stable |  |  | 
9 | COc1ccc(/C=C/C(=O)c2ccccc2NC(=O)c2cccs2)cc1OC |  |  |  |  |  |  | 6.30 | 
10 | COCCOc1cc2c(cc1OC)CCN(CC(=O)c1cccc(NC(=O)c3ccc4ccccc4n3)c1)C2 | 4.84 | 55 | < 25 | < 25 | Stable |  |  | 
11 | COc1cc2c(cc1OC)CN(CCOc1ccc(/C=C/C(=O)c3ccc(C)c(NC(=O)c4ccc5ccccc5n4)c3)cc1)CC2 | 6.06 | 86 | < 25 | < 25 | Stable | Dose-dependent effect |  | 
12 | COc1cc2c(cc1OC)CN(CC(=O)c1ccc(C)c(NC(=O)c3ccc4ccccc4n3)c1)CC2 | 5.06 | 77 | < 25 | < 25 | Stable |  |  | 
13 | COc1cc2c(cc1OC)CN(CC(=O)c1cccc(NC(=O)c3ccc4ccccc4n3)c1)CC2 | 5.17 | 77 | < 25 | < 25 | Stable |  |  | 
14 | COc1cc(OC)c(C(=O)/C=C/c2ccc3nccnc3c2)cc1OC |  |  |  |  |  |  |  | 5.85
